Source: PubChem BioAssay
Hits are enriched below; roughly 1.6% of the tested compounds scored in any of these assays.
TLR9-MyD88 inh: inhibitors of TLR9-MyD88 association in cells, primary screen, cell-based, CHO, BLA complementation, fluorescence; Toll-like receptor 9 (Homo sapiens) + Myeloid differentiation primary response protein …; AID 504734, 2011; CCF4 FRET ratio; inhibition, % at 4.98 µM; actives 0.21% (n = 340,000);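 active = inhibition above the mean over all tested compounds plus 3 SD, cut at about 21% in these data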;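 note: 0% = DMSO only wells and 100% = clavulanate BLA inhibitor control wells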
Lipid droplet: inhibitors of hepatocyte lipid droplet formation, primary screen, imaging, high-throughput imaging, BODIPY stain; AML12 mouse hepatocytes, oleate lipid droplets; actives 0.4% (n = 240,000); inhibition, % at 6.5 µM;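 active = lipid droplet intensity inhibited by at least 50%, with more than 500 cells counted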
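Assay system: AML12 mouse liver cells | Compound: 6.5 µM single-point dosing | Schedule: Overnight exposure | Technique: Fluorescence imaging, 20x objective, two fields per well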
SR-BI DiI-HDL act: activators of SR-BI mediated DiI-HDL uptake, primary screen, ldlA[mSR-BI] CHO cells, DiI fluorescence; 3 h; 100 = double the neutral-control signal; activation, % at 12.5 µM; actives 0.096% (n = 320,000); AID 504775, 2011;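 active = mean replicate activation of at least 60% and every replicate at or above 60%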;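 note: 0% = median plate neutral-control signal and 100% = twice that signal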
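System: CHO ldlA[mSR-BI] cells / Medium: HEPES-buffered (25 mM, pH 7.4) F12 plus 0.5% BSA / Probe or stimulus: labelled HDL, 10 µg/mL / Doses: single compound concentration, delivered by pin transfer / Schedule: 3 h, 37 °C / Measured by: DiI fluorescence, bottom read / Measure: cell-associated DiI fluorescence as measure of HDL uptake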
NOD2 RIPK2 PPI: NOD2-RIPK2 binding disruptors in cells, primary screen, fluorescence, CHO cells, BLA complementation; CCF4 ratio; AID 624267, 2012; Receptor-interacting serine/threonine-protein kinase 2 (Homo sapiens), O43353; actives 0.38% (n = 360,000); inhibition, % at 4.98 µM; in the data active = inhibition above about 21%;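 note: 0% = vehicle only and 100% = reference blocker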
SR-BI DiI inh: inhibitors of SR-BI mediated HDL lipid uptake, primary screen, ldlA[mSR-BI] cells, fluorescence, single point; ldlA[mSR-BI] CHO cells, DiI-HDL uptake fluorescence, 3 h; inhibition, % at 12.5 µM; actives 0.96% (n = 320,000);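 active = mean replicate inhibition of at least 70% and a set share of replicates each scoring 70 or more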;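 note: 0% = median of neutral control wells and 100% = median of positive control wells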
TLR4 MyD88 comp: inhibitors of TLR4-MyD88 association in cells, primary screen, cell-based, HeLa CL3-4, BLA complementation, FRET ratio. Toll-like receptor 4 (Homo sapiens) + Myeloid differentiation primary response protein …. HeLa CL3-4 TLR4/MyD88 BLA complementation. inhibition, % at 8.4 µM. actives 0.18% (n = 200,000); in the data active = inhibition above about 25%;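 note: 0% = vehicle and 100% = reference inhibitor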
Active calls of the source: *; i = inactive; nt = no result shown.

SMILES	TLR9-MyD88 inh	Lipid droplet	SR-BI DiI-HDL act	NOD2 RIPK2 PPI	SR-BI DiI inh	TLR4 MyD88 comp
CCCCn1c(=O)c(C(=O)Nc2ccccc2C)c(O)c2ccccc21	3	-10	-50	-10	50	nt
Cc1ccc(C2=NCC(=O)N(CC(=O)N3CCCCC3)c3sc(C)c(C)c32)cc1	-3	nt	-88	-2	88*	9
Cc1ccc(NC(=O)CN2C(=O)CN=C(c3ccccc3)c3cc(Cl)ccc32)cc1	6	nt	-33	-1	33	0
O=C(N/N=C/c1c(O)n(CCc2ccccc2)c(=O)[nH]c1=O)c1ccccc1O	3	-20	nt	-6	nt	nt
Cc1cc(N(CCCl)CCCl)ccc1C=NNC(=O)c1cccnc1	-5	nt	-89	-4	89*	nt
CCN(CC)CCNC(=O)c1c(O)c2ccccc2n(Cc2ccccc2)c1=O	8	nt	1	1	-1	0
CN(C)c1ccc(NC(=O)CN2C(=O)CN=C(c3ccccc3)c3cc(Cl)ccc32)cc1	8	nt	-59	-8	59	-3
CCCCCn1c(=O)c(C(=O)Nc2ccccc2Cl)c(O)c2ccccc21	9	-1	-93	9	93*	nt
COc1cc(CN=C(C)c2c(O)n(C3CCCCC3)c(=O)[nH]c2=O)cc(OC)c1	-10	5	-21	6	21	nt
COc1ccc(Br)cc1CN1CCN(C(=O)Cc2ccccc2)CC1	-14	-6	725*	5	i	1
CCCCCCn1c(O)c(/C=N/N2CCCCCC2)c(=O)[nH]c1=O	-10	6	151*	-2	-151	nt
CCOP(=O)(OCC)C(c1ccccc1)N(C)C=O (stereo not given)	-5	nt	-21	58*	21	-6
CC(=O)OC(C)(C)/C=C/C(=O)[C@](C)(O)[C@H]1[C@H](O)C[C@@]2(C)[C@@H]3CC=C4[C@H](C[C@H](O)C(=O)C4(C)C)[C@]3(C)C(=O)C[C@]12C	-4	137*	18	14	-18	12
CCN(CC)C(=O)c1ccc(NC(=O)c2ccc3c(c2)NC(=O)CS3)cc1	1	nt	-72	2	72*	nt
COc1cc2c(cc1OC)-c1c(OC)c(OC)cc3c1C(C2)N(C)CC3 (stereo not given)	-4	nt	-76	5	76*	8
CC[C@@H](O)C[C@H]1CCC[C@@]2(C[C@@H]3OC(=O)/C=C/[C@@](C)(O)[C@@H](O)[C@H](C)[C@@H](O)[C@H](OC4CCC(N(C)C)C(C)O4)[C@@H](O)[C@](C)(O)CCCCC/C=C/[C@@H]4CC(C)(C)O[C@@]4(O)C[C@H](O2)[C@H]3C)O1 (stereo not given in full)	-10	nt	16	-2	-16	nt
CN(C)c1ccc(NC(=O)CN2C(=O)CN=C(c3ccccc3)c3ccccc32)cc1	8	nt	-83	-4	83*	-16
COc1ccc(CCn2c(O)c(/C=N/N3CCCCC3)c(=O)[nH]c2=O)cc1OC	2	-1	13	-2	-13	6
C#C[C@]1(O)[C@H](O)CC2C3CC[C@H]4C[C@@H](O)CC[C@]4(C)C3CC[C@@]21C (stereo not given in full)	nt	nt	nt	-5	nt	nt
Cc1cc(C)c2c(ccc3cccc[n+]32)c1	nt	nt	nt	-18	nt	nt
CCn1c(O)c(C=Nc2ccc(N3CCOCC3)c(Br)c2)c(=O)n(CC)c1=S	6	nt	-25	4	25	-3
CCCCCn1c(=O)c(C(=O)NCCc2ccccc2)c(O)c2ccccc21	-5	-8	-75	-5	75*	nt
COc1ccc(Cn2c(O)c(/C=N/NC(=O)c3ccncc3)c(=O)[nH]c2=O)cc1	6	-6	2	-8	-2	nt
COc1cccc(CN2CCN(C(=O)COc3ccc4ccccc4c3)CC2)c1	-13	nt	-86	6	86*	-5
O=C(NN=Cc1ccc(N(CCCl)CCCl)cc1)c1cc(=O)[nH]c(=O)[nH]1	13	nt	22	0	-22	nt
SMILES	TLR9-MyD88 inh	Lipid droplet	SR-BI DiI-HDL act	NOD2 RIPK2 PPI	SR-BI DiI inh	TLR4 MyD88 comp
O=C1CC2OCC=C3CN4CCC56c7ccccc7N1C5C2C3CC46O (stereo not given)	nt	nt	nt	3	nt	nt
Cc1c(C(=O)c2ccccc2)c2ccccc2n1C	-12	-1	-28	5	28	nt
O=C(N/N=C/c1c(O)n(Cc2ccccc2)c(=O)[nH]c1=O)c1ccccc1O	-2	-8	-117	-3	117*	15
CN1C2CNC(=O)CC1C1CCC2C1 (stereo not given)	6	nt	nt	7	nt	nt
O=C(NN=Cc1ccc(N(CCCl)CCCl)cc1Cl)c1cccnc1	-12	nt	-80	1	80*	nt
O=C(N/N=C/c1c(O)n(Cc2ccc(F)cc2)c(=O)[nH]c1=O)c1ccccc1O	-13	3	-75	-4	75*	8
CC[n+]1c(/C=C/C=C/c2ccc(N(C)C)cc2)sc2ccccc21	0	-99	-94	15	94*	nt
CCCn1c(C)c(C(=O)c2cccc3ccccc23)c2ccccc21	0	nt	-82	-19	82*	nt
CCC1(Cc2ccccc2)C(=O)NC(=S)N(C)C1=O (stereo not given)	-9	nt	3	-2	-3	nt
CCOP(=O)(OCC)C(NC(=O)c1ccccc1)C(Cl)(Cl)Cl (stereo not given)	-2	-6	-12	5	12	-15
CCC1C2CC3C4N(C)c5ccccc5C45CC(C2C5O)N3C1O (stereo not given)	nt	nt	nt	-3	nt	nt
CCC(C#N)(CC)P(=S)(c1ccccc1)c1ccccc1	-14	-52	63*	1	-63	-4
FC(F)(F)c1cccc(NC2=NCCS2)c1	-11	nt	nt	0	nt	nt
COc1ccc(Cn2c(O)c(/C=N/NC(=O)c3ccccc3)c(=O)[nH]c2=O)cc1	1	-37	-81	-2	81*	4
CCOC(=O)[C@]12Cc3ccccc3[C@H]1N(CCC(=O)OC)C(=O)c1ccccc12	nt	nt	nt	-14	nt	nt
COc1ccc(Cn2c(O)c(/C=N/NC(=O)c3ccccc3O)c(=O)[nH]c2=O)cc1	4	-24	-97	-7	97*	-2
